High-throughput results deposited in PubChem BioAssay by several laboratories.
SUMO HTRF inh = inhibitors of human SUMOylation (UBC9); HTRF SUMOylation assay, SAE1/SAE2 + UBC9, in vitro; hit rate 0.36% among 290,000; inhibition, % at 35 µM; P63279; in the data active = inhibition above about 50%, passing the limit was not always enough; inconclusive = no clear call, values can overlap the other calls
GSTO1 inh = GSTO1 inhibition, counter-screen for RBBP9 inhibitors | recombinant GSTO1, activity-based probe fluorescence polarization | inhibition, % at 5.96 µM | hit rate 1.1% among 300,000;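 active = inhibition above the campaign mean inhibition plus 3 SD, cut at about 35% in these data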;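 note: 0% = GSTO1-1 with DMSO and 100% = wells lacking GSTO1-1 enzyme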
DTT redox prof = compounds producing H2O2 with reducing agent – biochemical, NIH compound library profiling, artefact control for MLSCN library redox annotation, primary screen. hit rate 0.03% among 200,000. DTT-dependent redox cycling H2O2, phenol red/HRP absorbance; 100% = 100 µM peroxide control, 0% = buffer. activation, % at 10 µM. AID 878;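 active = activation of at least 50% relative to the plate's high and low controls in the primary single-dose screen; inactive = activation below 50%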;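 note: compound incubated with DTT at 0.8 mM final as the reducing agent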
HKDC1 inh = HKDC1 (human) hexokinase inhibition; recombinant HKDC1, G6PDH/diaphorase resazurin coupled fluorescence; Q2TB90; hit rate 0.16% among 340,000; inhibition, % at 20 µM; AID 493160;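 active = inhibition above about 35% when tested at 20 µM, limit read from the data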;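 note: plate controls were DMSO wells with enzyme for no effect and DMSO wells lacking enzyme for full effect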
Target sequence (Q2TB90 whole entry, looked up): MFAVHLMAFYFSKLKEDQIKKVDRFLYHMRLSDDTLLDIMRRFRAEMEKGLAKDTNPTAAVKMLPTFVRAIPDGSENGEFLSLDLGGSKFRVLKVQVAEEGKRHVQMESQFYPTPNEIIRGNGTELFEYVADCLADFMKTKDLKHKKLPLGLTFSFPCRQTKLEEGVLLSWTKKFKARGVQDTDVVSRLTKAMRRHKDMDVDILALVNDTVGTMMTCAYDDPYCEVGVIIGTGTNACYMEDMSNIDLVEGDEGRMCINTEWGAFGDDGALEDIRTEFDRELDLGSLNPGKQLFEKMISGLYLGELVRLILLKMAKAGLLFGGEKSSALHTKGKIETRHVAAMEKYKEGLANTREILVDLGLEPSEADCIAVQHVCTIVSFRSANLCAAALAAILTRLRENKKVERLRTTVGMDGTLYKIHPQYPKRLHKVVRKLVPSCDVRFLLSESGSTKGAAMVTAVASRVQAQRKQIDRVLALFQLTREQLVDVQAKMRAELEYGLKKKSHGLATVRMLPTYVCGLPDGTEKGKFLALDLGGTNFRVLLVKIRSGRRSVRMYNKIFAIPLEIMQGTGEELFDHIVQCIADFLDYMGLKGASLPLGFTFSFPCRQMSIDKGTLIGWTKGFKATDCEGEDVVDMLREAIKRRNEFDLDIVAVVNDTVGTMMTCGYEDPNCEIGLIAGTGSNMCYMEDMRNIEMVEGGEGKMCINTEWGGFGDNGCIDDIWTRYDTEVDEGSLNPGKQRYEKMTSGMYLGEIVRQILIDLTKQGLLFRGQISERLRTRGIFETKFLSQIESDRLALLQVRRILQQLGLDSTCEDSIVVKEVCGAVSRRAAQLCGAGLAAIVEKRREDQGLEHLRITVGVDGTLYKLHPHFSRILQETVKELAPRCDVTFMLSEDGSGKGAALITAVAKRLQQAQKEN
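Assay system: in-house recombinant HK5 (HKDC1) enzyme. Input: HKDC1 at 5 µg/mL. Medium: Tris pH 8.0 buffer with MgCl2, Tween-20, BSA, BME. Dosing: single 20 µM dose. Schedule: 90 min reaction incubation at room temperature, dark. Signal: resazurin-to-resorufin fluorescence via G6PDH and diaphorase coupling, 525/613 nm. Controls: DMSO-enzyme wells negative, buffer-substituted wells positive.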
Apaf-1 inh = inhibitors of human Apaf-1 apoptosome | AID 489030 | inhibition, % at 20 µM | O14727 | hit rate 0.71% among 330,000 | reconstituted apoptosome caspase-3 activity, DEVD-Rh110 fluorescence; active = inhibition of at least 40% at 20 µM;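 note: plate controls were DMSO wells for no effect and DEVD-CHO caspase inhibitor wells for full effect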
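detection = Rh110 fluorescence intensity | test system = biochemical Apaf-1 apoptosome reconstitution | also added = cytochrome c and DEVD-Rh110 substrate | schedule = 30 min plus 50 min, RT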
Apaf-1 inh conf2 = Apaf-1 inhibition, single-dose confirmed; reconstituted apoptosome, caspase-3 DEVD-Rh110 fluorescence; hit rate 25% among 1,800; AID 504614; inhibition, % at 20 µM; shares compounds with Apaf-1 inh;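 active = mean inhibition of at least 40% at 20 µM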;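 note: plate controls were DMSO wells for no effect and DEVD-CHO caspase inhibitor control wells for full effect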
Rh110 interf inh = Rh110 signal interference in Apaf-1 inhibitor counter-screen; AID 504615; shares compounds with Apaf-1 inh; 1,800 tested, under 10 active; Rh110 fluorescence interference, quenched caspase reaction; activation (fluorescence interference), % at 20 µM;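 active = signal rise of 40% or more at 20 µM, treated as a fluorescence artifact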
Fluor interf inh = shows fluorescence interference in the Apaf-1 inhibitor assay format; shares compounds with Apaf-1 inh; fluorescence interference counterscreen, Apaf-1 assay format; IC50, µM; 460 tested, under 10 active; call rule not given here
* hit, by the source's call; ? = inconclusive; · = no result given. A selection: hits, their analogues and other compounds. The true share with any hit is near 1.4%.

SMILES | SUMO HTRF inh | GSTO1 inh | DTT redox prof | HKDC1 inh | Apaf-1 inh | Apaf-1 inh conf2 | Rh110 interf inh | others
O=C(N/N=C1\C/C(=N\NC(=O)c2ccncc2)c2ccccc21)c1ccncc1 | 52.1* | 56.2* | -1.8 | 2.2 | 93.4* | 60.3* | 7.1 | Fluor interf inh=>100
CCC1(c2ccccc2)NC(=O)N(CC(=O)N(C)Cc2c(F)cccc2Cl)C1=O (configuration not stated) | 5.1 | 1.5 | · | -7.0 | 9.1 | · | ·
CCOC(=O)CC1COc2ccccc2N1C(=O)c1cccc([N+](=O)[O-])c1 (configuration not stated) | 13.4 | -9.6 | · | -0.7 | 0.4 | · | ·
C#CCOCCOCCOCCNc1nc(N2CCN(C(=O)CCCCCCCCCCNC(=O)Cn3cc(CCCCCN)nn3)CC2)nc(N2CCN(C(=O)CCCCCCCCCCNC(=O)[C@H]([C@@H](C)CC)n3cc(CCCCN=C(N)N)nn3)CC2)n1 | · | -5.1 | · | 3.2 | 85.4* | 69.1* | 3.0 | Fluor interf inh=>100
COc1ccc(/C=N/N2CCN(c3ccccc3OC)CC2)cc1OC | -0.4 | 0.3 | 1.4 | 4.7 | -1.9 | · | ·
CC1(C)CC(=O)c2c(Cc3ccccc3)n[nH]c2C1 | -14.5 | 1.8 | 1.0 | -9.4 | 7.6 | · | ·
COc1ccc2[nH]c3c(c2c1)CCN1C(=O)C(CC(=O)NCCC2=CCCCC2)C[C@H](C(=O)N2CCOCC2)[C@@]31CCC1CCCC1 (some centres not stated) | · | · | · | 0.1 | 43.7* | 29.3 | 15.7
COC(=O)C1=C(C)N(Cc2ccccc2)C(=NCCc2cccnc2)N[C@H]1c1ccccc1 | -1.4 | -2.1 | · | 1.8 | 8.2 | · | ·
C#CCOCCOCCOCCNc1nc(N2CCN(C(=O)CCCCCCCCCCNC(=O)[C@H](CCCCN)n3cc(CCCC(=O)O)nn3)CC2)nc(N2CCN(C(=O)CCCCCCCCCCNC(=O)[C@@H]([C@H](C)O)n3cc(C)nn3)CC2)n1 | · | -1.2 | · | 0.1 | 28.7 | · | ·
CCOc1ccc(NC(=O)c2c[nH]n3c(=O)cc(C4CCN(C(=O)OC(C)(C)C)CC4)nc23)cc1 | -3.8 | 4.5 | · | -1.2 | 40.4* | 26.0 | 3.8
COC(=O)c1ccc(N2NC(=O)/C(=C/c3cc(OC)c(OC)c(OC)c3)C2=O)cc1 | -7.4 | 23.1 | · | 2.3 | -1.2 | · | ·
CN(CC(=O)Nc1cccc(F)c1)C(=O)c1cccc2ccccc12 | · | · | · | -4.2 | 0.2 | · | ·
COc1ccc(NC(=O)CSc2nc3c(c(-c4cccs4)c2C#N)CN(C)CC3)cc1OC | 13.1 | 13.7 | 2.2 | -1.3 | 66.9* | 8.6 | 4.0
CCCCn1c(N)c(N(CC)C(=O)CSCC(=O)Nc2ccc(OC)cc2)c(=O)[nH]c1=O | · | 4.1 | · | 4.7 | -11.3 | · | ·
NC(N)=NC(N)=Nc1cccc2ccccc12 | 24.7 | 1.4 | · | 3.7 | 82.5* | 10.8 | 5.0
COc1ccc(CN(C)C(=O)c2cc(S(=O)(=O)NCc3ccccc3)ccc2C)c(OC)c1 | · | · | · | -4.5 | 61.4* | 40.0* | 11.1 | Fluor interf inh=>100
CCCN(CC(=O)Nc1ccccc1C)C(=O)COc1ccc2c(c1)CCC2 | -1.8 | -3.0 | · | -0.6 | 60.0* | 36.8 | 5.3
CC(=O)NN1C(=O)/C(=C\c2ccccc2)SC1=S | 22.6 | 3.6 | -4.7 | 6.2 | 0.2 | · | ·
CNC[C@@H]1Oc2ccc(NS(=O)(=O)c3ccc(Cl)cc3)cc2C(=O)N([C@H](C)CO)C[C@@H]1C | · | · | · | -1.4 | 45.1* | 18.7 | 17.5
CN(C)c1cccc2cccc(N(C)C)c12 | 68.0 | 1.6 | · | 7.4 | 89.4* | 19.4 | -2.9
CC1CCCCC1NS(=O)(=O)c1ccc2c(c1)CC(=O)N2C (configuration not stated) | 10.8 | -2.4 | · | 1.2 | 6.2 | · | ·
Cc1ccccc1OCc1n(CC(=O)OC2CC(C)CCC2C(C)C)c2ccccc2[n+]1C (configuration not stated) | 2.2 | -6.1 | 1.2 | -5.4 | 47.3* | 47.7* | 19.6 | Fluor interf inh=>100
C[C@H]1CN([C@@H](C)CO)C(=O)c2cc(NS(=O)(=O)c3ccc(Cl)cc3)ccc2O[C@@H]1CN(C)CC1CCCCC1 | · | · | · | -1.4 | 17.7 | · | ·
Cc1ccc(NC(=O)c2cc(C)n(-c3ccccc3)c2C)cc1 | 3.9 | -3.3 | 0.4 | -5.5 | 14.3 | · | ·
COc1ccccc1CNC(=O)CN1C(=O)NC(c2ccccc2)(c2ccc(C)c(C)c2)C1=O (configuration not stated) | · | · | · | 4.4 | 65.9* | 15.2 | -1.8
SMILES | SUMO HTRF inh | GSTO1 inh | DTT redox prof | HKDC1 inh | Apaf-1 inh | Apaf-1 inh conf2 | Rh110 interf inh | others
CC(C)CCCC(C)NC(=O)c1cc(S(=O)(=O)N2CCCCC2)ccc1N1CCOCC1 (configuration not stated) | · | · | · | 7.7 | 12.4 | · | ·
C#CCOCCOCCOCCNc1nc(N2CCN(C(=O)CCCCCCCCCCNC(=O)Cn3cc(C[C@@H](C)O)nn3)CC2)nc(N2CCN(C(=O)CCCCCCCCCCNC(=O)[C@H](CCCN=C(N)N)n3cc(C[C@@H](C)CC)nn3)CC2)n1 | · | -2.4 | · | -7.0 | 62.0* | 36.2 | 5.9
C/C(=N\NC(=O)CNc1cccc2ccccc12)c1ccccc1 | 79.7* | 10.2 | 0.8 | 1.0 | 83.5* | 15.1 | 8.1
Oc1c(Br)cc(Br)cc1C=Nc1cccnc1 | 33.9 | 4.1 | · | 14.8 | 79.2* | 36.3 | 4.5
CC1CCC(CC(=O)O)(C(=O)O)CC1 (configuration not stated) | · | · | · | -7.0 | · | · | ·
CN1CCN(c2ccc(NC(=O)COc3ccccc3)cc2Cl)CC1 | 4.6 | · | · | -0.6 | 49.5* | 15.1 | 6.3
Cc1ccc(C)c(NC(=O)CN(C)C(=O)c2cccc(S(=O)(=O)N3CCCC3)c2)c1 | · | · | · | -2.6 | -1.6 | · | ·
COc1ccc(Cc2nnc(NC(=O)c3cc(OC)c(OC)c(OC)c3)s2)cc1 | 16.2 | 1.0 | · | -3.3 | 22.5 | · | ·
CNc1ccc(Br)cc(C(=O)/C=C/c2ccc(OC)cc2)c1=O | 26.0 | 28.4 | 0.0 | 12.4 | 29.5 | · | ·
CCCCOC(=O)Cn1c(=O)n(CC(=O)OCCCC)c2ccccc21 | 21.6 | -3.2 | -0.1 | -0.9 | -0.9 | · | ·
COc1ccc(S(=O)(=O)N2CCN(c3ccc4nnc(-c5ccc(F)cc5)n4n3)CC2)cc1 | 0.8 | -0.8 | -0.8 | 10.4 | 50.7* | 46.8* | 0.5 | Fluor interf inh=>100
Cn1c(=O)n(C)c2cc(/C=N/NC(=O)c3cc4cc(Br)ccc4o3)ccc21 | ? | 5.9 | · | -4.7 | 43.0* | 10.5 | -0.9
COc1cccc(N2CCN(C(=O)c3cccc(NC4=NC5CS(=O)(=O)CC5S4)c3)CC2)c1 (configuration not stated) | 4.3 | 16.8 | · | -4.6 | -0.3 | · | ·
COc1cc2c(cc1OC)C(C1C(=O)CC(C)(C)CC1=O)N(C(=O)CCl)CC2 (configuration not stated) | 30.8 | 18.2 | -0.4 | -8.7 | 0.1 | · | ·
Oc1c(Br)cc(Br)cc1C=Nc1ccc2[nH]ncc2c1 | 48.8 | 11.6 | · | 25.5 | 83.8* | 34.5 | 7.0
